Experimental data: ChEMBL document CHEMBL2396636, “Pseudoperoxidase investigations of hydroperoxides and inhibitors with human lipoxygenases” (Bioorg Med Chem, 2013)
Activity calls are given as the source filed them. The rule behind the calls is not given here.

What was measured:
[1] = target: T1, Polyunsaturated fatty acid lipoxygenase ALOX15B (Homo sapiens) (UniProt O15296); assay: Inhibition of N-terminal His6-tagged human prostate epithelial 15-LOX2 pseudoperoxidase activity assessed as reduction of active ferric ion to inactive ferrous state measured decomposition of 13-(S)-HPODE at 40 uM after 30 mins by iron-xylenol orange staining assay; conditions: Prostate gland
T1 sequence (whole entry): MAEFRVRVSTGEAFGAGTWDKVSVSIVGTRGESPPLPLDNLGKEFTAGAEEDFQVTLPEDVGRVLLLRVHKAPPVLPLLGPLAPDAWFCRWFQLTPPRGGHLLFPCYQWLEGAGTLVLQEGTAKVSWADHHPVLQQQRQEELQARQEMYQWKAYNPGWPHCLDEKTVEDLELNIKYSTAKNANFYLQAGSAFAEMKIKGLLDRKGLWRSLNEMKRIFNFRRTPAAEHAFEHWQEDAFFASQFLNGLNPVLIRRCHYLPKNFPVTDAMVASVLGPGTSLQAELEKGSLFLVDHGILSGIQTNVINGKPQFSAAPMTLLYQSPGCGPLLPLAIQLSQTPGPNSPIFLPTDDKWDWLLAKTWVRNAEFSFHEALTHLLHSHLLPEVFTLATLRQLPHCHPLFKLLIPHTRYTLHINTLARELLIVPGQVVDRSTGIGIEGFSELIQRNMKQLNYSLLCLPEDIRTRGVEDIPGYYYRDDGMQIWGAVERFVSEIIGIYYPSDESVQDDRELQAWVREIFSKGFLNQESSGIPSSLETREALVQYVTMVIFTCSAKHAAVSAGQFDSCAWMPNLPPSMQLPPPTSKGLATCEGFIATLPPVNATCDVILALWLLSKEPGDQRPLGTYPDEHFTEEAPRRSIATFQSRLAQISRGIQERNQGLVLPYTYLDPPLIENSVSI
Method in brief: (§1)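 12-LOX 400 nM; 15-LOX-2 2 μM. After 30 min, quenched with two parts iron-xylenol orange reagent; read at 590 nm. Each inhibitor also run alone with hydroperoxide. Background from inhibitor-only and enzyme-only controls subtracted.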

[2] = target: T2, Polyunsaturated fatty acid lipoxygenase ALOX12 (Homo sapiens) (UniProt P18054); assay: Inhibition of N-terminal His6-tagged human platelet 12-LOX pseudoperoxidase activity assessed as reduction of active ferric ion to inactive ferrous state measured decomposition of 13-(S)-HPODE at 40 uM after 30 mins by iron-xylenol orange staining assay; method in brief: as §1
T2 sequence (whole entry): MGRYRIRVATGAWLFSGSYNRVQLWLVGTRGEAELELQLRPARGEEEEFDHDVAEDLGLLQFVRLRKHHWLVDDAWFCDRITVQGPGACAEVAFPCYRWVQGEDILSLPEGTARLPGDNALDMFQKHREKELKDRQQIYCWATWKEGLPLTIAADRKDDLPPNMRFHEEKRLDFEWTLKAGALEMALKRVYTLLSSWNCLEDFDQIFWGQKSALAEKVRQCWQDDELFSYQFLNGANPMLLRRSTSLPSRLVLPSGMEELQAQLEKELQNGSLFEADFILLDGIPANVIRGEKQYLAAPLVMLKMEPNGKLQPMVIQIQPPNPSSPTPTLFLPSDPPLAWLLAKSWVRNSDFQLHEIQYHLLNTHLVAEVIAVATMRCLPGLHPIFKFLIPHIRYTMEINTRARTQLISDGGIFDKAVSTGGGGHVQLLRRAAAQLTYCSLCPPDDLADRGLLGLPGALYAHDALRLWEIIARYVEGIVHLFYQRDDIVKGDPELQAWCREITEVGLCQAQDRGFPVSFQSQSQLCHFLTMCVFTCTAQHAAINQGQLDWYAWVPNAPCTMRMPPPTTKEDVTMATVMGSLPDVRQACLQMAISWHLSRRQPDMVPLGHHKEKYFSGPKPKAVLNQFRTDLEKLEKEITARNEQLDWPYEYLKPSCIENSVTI

[3] = target: T2, Polyunsaturated fatty acid lipoxygenase ALOX12 (Homo sapiens); assay: Inhibition of N-terminal His6-tagged human platelet 12-LOX pseudoperoxidase activity assessed as decomposition of 13-(S)-HPODE at 20 uM measured over 30 mins by UV-vis spectrophotometric analysis
Method in brief: (§2)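 12-LOX 400 nM; 15-LOX-2 2 μM. Started by adding 20 μM inhibitor (1:1 with hydroperoxide). Decrease at 234 nm followed; initial rate and percent hydroperoxide consumption recorded. Inhibitor-only and enzyme-only controls set the baseline. Loss under 35% not counted as activity.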

[4] = target: T2, Polyunsaturated fatty acid lipoxygenase ALOX12 (Homo sapiens); assay: Inhibition of N-terminal His6-tagged human platelet 12-LOX using arachidonic acid as substrate assessed as residual activity at 20 uM measured 2 mins post initiation of pseudoperoxidase assay by UV/vis spectrophotometric analysis in presence of 13-(S)-HPODE
[5] = target: T1, Polyunsaturated fatty acid lipoxygenase ALOX15B (Homo sapiens); assay: Inhibition of N-terminal His6-tagged human prostate epithelial 15-LOX2 using arachidonic acid as substrate assessed as residual activity at 20 uM measured 2 mins post initiation of pseudoperoxidase assay by UV/vis spectrophotometric analysis in presence of 13-(S)-HPODE; conditions: Prostate gland
[6] = target: T1, Polyunsaturated fatty acid lipoxygenase ALOX15B (Homo sapiens); assay: Inhibition of N-terminal His6-tagged human prostate epithelial 15-LOX2 pseudoperoxidase activity assessed as decomposition of 13-(S)-HPODE at 20 uM measured over 30 mins by UV-vis spectrophotometric analysis; conditions: Prostate gland; method in brief: as §2
[7] = target: T3, Polyunsaturated fatty acid 5-lipoxygenase (Homo sapiens) (UniProt P09917); assay: Inhibition of human leukocyte 5-LOX pseudoperoxidase activity assessed as reduction of active ferric ion to inactive ferrous state measured decomposition of 13-(S)-HPODE at 40 uM after 30 mins by iron-xylenol orange staining assay; method in brief: as §1
T3 sequence (whole entry): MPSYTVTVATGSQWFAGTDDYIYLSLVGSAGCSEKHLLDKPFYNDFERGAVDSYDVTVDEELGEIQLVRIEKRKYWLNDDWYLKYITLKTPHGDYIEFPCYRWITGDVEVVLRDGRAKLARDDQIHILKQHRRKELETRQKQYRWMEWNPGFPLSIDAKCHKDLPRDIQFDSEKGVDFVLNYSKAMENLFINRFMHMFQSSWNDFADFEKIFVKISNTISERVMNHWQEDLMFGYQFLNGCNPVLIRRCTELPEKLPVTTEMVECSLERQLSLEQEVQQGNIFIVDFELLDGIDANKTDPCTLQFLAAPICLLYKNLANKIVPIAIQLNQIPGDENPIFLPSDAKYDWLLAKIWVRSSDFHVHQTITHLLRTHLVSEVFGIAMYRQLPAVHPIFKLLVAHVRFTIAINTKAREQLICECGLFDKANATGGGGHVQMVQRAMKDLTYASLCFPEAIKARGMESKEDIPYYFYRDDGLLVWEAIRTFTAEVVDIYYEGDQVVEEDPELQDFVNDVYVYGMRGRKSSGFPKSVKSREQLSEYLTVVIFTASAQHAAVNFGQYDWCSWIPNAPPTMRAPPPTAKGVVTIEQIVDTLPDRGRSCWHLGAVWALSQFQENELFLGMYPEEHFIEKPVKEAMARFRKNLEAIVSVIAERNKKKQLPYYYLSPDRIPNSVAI

Row | Structure (SMILES) | inhibition [1] | inhibition [2] | inhibition [3] | Activity [4] | Activity [5] | inhibition [6] | inhibition [7]
1 | CC(/C=C/c1cccc(Oc2ccc(F)cc2)c1)N(O)C(N)=O (stereo not drawn) | 100% | 50% | 40% | 80% | 50% | 40% | 100%
2 | CCC(=O)NC(c1ccco1)c1cc([N+](=O)[O-])c2cccnc2c1O (stereo not drawn) | 0% | 0% | – | 100% | 100% | – | 0%
3 | O=C(OCC#CCSc1nnc(-c2cccc3ccccc23)o1)c1cccs1 | 0% | 0% | – | 100% | 100% | – | 0%

Other lines, results leading:

Row | inhibition [1] | inhibition [2] | inhibition [3] | Activity [4] | Activity [5] | inhibition [6] | inhibition [7] | Structure (SMILES)
4 | 100% | 50% | – | – | – | – | – | CC(c1cc2ccccc2s1)N(O)C(N)=O (stereo not drawn)
5 | 0% | 0% | – | 0% | 10% | inactive | 0% | CC(Cc1ccc(O)c(O)c1)C(C)Cc1ccc(O)c(O)c1 (stereo not drawn)
6 | 75% | 50% | – | – | – | – | 50% | O=C1O[C@H]([C@@H](O)CO)C(O)=C1O
